Source: PMC8293762 (Slas Discovery, 2021)

Assays:
HCN4 [1] = target: T1, HCN4 (Homo sapiens, UniProt Q9Y3Q4); test: Random screening of ~16,000 compounds for HCN4 blockade, IonWorks; assay type: cell-based; details: six-pulse protocol; blockade traces, Fig. 3C
T1 sequence (Q9Y3Q4 1-1203): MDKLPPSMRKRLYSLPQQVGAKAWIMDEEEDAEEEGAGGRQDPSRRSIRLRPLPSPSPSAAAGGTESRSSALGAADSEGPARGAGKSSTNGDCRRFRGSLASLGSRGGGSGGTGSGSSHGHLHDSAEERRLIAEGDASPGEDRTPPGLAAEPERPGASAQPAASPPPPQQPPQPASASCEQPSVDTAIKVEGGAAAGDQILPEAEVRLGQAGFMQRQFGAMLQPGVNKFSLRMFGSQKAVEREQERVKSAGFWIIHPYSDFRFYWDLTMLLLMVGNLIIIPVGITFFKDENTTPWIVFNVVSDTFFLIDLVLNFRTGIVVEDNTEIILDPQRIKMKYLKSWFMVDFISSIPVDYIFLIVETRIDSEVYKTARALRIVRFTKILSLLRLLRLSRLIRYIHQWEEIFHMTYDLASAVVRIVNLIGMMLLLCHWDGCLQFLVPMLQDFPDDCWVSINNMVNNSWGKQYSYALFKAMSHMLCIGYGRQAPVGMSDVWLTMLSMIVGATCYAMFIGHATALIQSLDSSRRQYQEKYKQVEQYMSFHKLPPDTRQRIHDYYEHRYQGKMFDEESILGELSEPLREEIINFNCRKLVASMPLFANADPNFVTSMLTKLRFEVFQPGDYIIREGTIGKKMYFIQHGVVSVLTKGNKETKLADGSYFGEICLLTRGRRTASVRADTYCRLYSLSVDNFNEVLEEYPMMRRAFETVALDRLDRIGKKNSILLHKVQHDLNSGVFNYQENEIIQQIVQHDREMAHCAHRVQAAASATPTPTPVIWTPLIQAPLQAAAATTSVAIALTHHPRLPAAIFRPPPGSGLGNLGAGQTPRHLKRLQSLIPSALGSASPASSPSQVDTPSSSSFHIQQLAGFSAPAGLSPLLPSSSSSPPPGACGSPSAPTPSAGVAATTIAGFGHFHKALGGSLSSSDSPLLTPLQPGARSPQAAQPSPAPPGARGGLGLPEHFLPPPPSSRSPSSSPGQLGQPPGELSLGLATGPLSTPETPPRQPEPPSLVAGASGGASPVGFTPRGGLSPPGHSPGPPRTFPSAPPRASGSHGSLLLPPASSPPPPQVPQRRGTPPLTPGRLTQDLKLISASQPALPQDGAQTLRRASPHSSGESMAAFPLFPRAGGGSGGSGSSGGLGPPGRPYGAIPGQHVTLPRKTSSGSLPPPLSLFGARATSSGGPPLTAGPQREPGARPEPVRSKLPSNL
Method in brief: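 Human HCN4 (Thr110Ser) stably expressed in CHO-K1 cells, grown at 37 °C, then held at 30 °C for 2−8 days before recording. Perforated-patch (amphotericin B) IonWorks recording, SH mode then PPC mode. Held at −30 mV with a +10 mV leak prepulse, then six hyperpolarizing pulses. Test compound at 30 μM, DMSO 0.3% per well. Current at end of last pulse read before and 5−10 min after addition; percent inhibition from post/pre ratio.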

HCN4 [2] = target: T1, HCN4; assay type: cell-based; details: six repetitive hyperpolarization pulses, Fig. 2A,B
[3] = test system: isolated rat right atrium; test: Heart rate in isolated rat right atrium in vitro; details: data not shown

| Compound | Use dependence of HCN4 blockade over six pulses (HCN4 [1]) | Use dependence of HCN4 blockade according to pulse number (HCN4 [2]) | Effect on heart rate in isolated rat right atrium [3] |
| --- | --- | --- | --- |
| ZD7288 [reference compound] | almost the same blockade or even a decreasing blockade over six pulses |  |  |
| COc1cc2c(cc1OC)CC(=O)N(CCCN(C)C[C@H]1Cc3cc(OC)c(OC)cc31)CC2 [Ivabradine] |  | use-dependent blockade |  |
| COc1cc(Cl)c(S(=O)(=O)N[C@@H](C)C(=O)N2CCC(N3CCCCC3)CC2)cc1Cl [T-478, N-[(2S)-1-([1,4′-bipiperidin]-1′-yl)-1-oxopropan-2-yl]-2,5-dichloro-4-methoxybenzene-1-sulfonamide] | use-dependent blockade |  | reduced heart rate |
| FC(F)(F)c1cccc(-c2ccc3c(c2)CNCC3)c1 [T-524, 7-[3-(trifluoromethyl)phenyl]-1,2,3,4-tetrahydroisoquinoline] | almost the same blockade or even a decreasing blockade over six pulses |  | reduced heart rate |
| O=C(c1ccc(-n2cccn2)nc1)N1CCN2C(=O)OC(c3ccccc3)(c3ccccc3)[C@H]2C1 [T-788, (8aR)-1,1-diphenyl-7-[6-(1H-pyrazol-1-yl)pyridine-3-carbonyl]hexahydro-3H-[1,3]oxazolo[3,4-a]pyrazin-3-one] | almost the same blockade or even a decreasing blockade over six pulses |  | reduced heart rate |
